Source: ChEMBL document CHEMBL1138697, “Development of a new class of potential antiatherosclerosis agents: NO-donor antioxidants” (Bioorg Med Chem Lett, 2004)

Key:
Rattus norvegicus [1] = organism: Rattus norvegicus; experiment: Tested for inhibition of ferrous salt/ascorbate induced lipidic peroxidation of membrane lipid of rat hepatocytes; type: functional; conditions: Hepatocyte
In short: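 Rat liver microsomes (male Wistar, 200-250 g) were prepared by differential centrifugation and used at 2 mg prot/mL. Incubation was at 37°C, pH 7.4, Tris-HCl/KCl, with 100 μM ascorbate and compounds in DMSO (≤5%). TBARS were read at 543 nm against an MDA standard, using the 30-min plateau. IC50 came from % inhibition vs control by non-linear regression.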

Rattus norvegicus [2] = organism: Rattus norvegicus; experiment: Vasodilating activity in rat aorta strip in absence of 1H-[1,2,4]oxadiazolo[4,3-a]quinoxalin-1-one (ODQ); type: functional, organism-based
In short: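 Rat aortic strips were precontracted with 1 μM L-phenylephrine and relaxation was measured. The method follows an earlier published procedure with minor changes.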

Rattus norvegicus [3] = organism: Rattus norvegicus; experiment: Vasodilating activity in rat aorta strip in presence of 1H-[1,2,4]oxadiazolo[4,3-a]quinoxalin-1-one (ODQ); type: functional, organism-based
In short: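 Rat aortic strips were precontracted with 1 μM L-phenylephrine. ODQ 1 μM was added to the bath at least 5 min before contraction, in a separate series of experiments, and relaxation was then measured.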

| SMILES | IC50 (Rattus norvegicus [1]) | EC50 (Rattus norvegicus [2]) | EC50 (Rattus norvegicus [3]) |
| --- | --- | --- | --- |
| Cc1cc(C(C)(C)C)c(O)c(C(C)(C)C)c1 [BUTYLATED HYDROXYTOLUENE] | 1700 nM | – | – |
| O=[N+]([O-])OCCCc1ccc(O)cc1 | 143000 nM | 1000 nM | – |
| CC(C)(C)c1cc(CCCOc2no[n+]([O-])c2S(=O)(=O)c2ccccc2)cc(C(C)(C)C)c1O | 2000 nM | 110 nM | 4800 nM |
| Cc1c(C)c2c(c(C)c1O)CCC(C)(COc1no[n+]([O-])c1S(=O)(=O)c1ccccc1)O2 (stereo unspecified) | 490 nM | 40 nM | 670 nM |
| CCOc1no[n+]([O-])c1S(=O)(=O)c1ccccc1 | 110000 nM | 10 nM | 1200 nM |
| Cc1c(C)c2c(c(C)c1O)CCC(C)(C)O2 [APC-100] | 170 nM | – | – |
| O=S(=O)(c1ccccc1)c1c(OCCCc2ccc(O)cc2)no[n+]1[O-] | 47000 nM | 10 nM | 360 nM |
| Cc1ccc(O)cc1 [p-CRESOL] | 290000 nM | – | – |
| Cc1c(C)c2c(c(C)c1O)CCC(C)(COCCCO[N+](=O)[O-])O2 (stereo unspecified) | 150 nM | 1200 nM | – |
| CC(C)(C)c1cc(CCCO[N+](=O)[O-])cc(C(C)(C)C)c1O | 2000 nM | 40000 nM | – |
